Laboratory results: ChEMBL document CHEMBL1212759, “Antifungal activity of colistin against mucorales species in vitro and in a murine model of Rhizopus oryzae pulmonary infection” (Antimicrob Agents Chemother, 2010)
Calls of active or inactive are those of the source. The calls are words filed in the database; no cut-off is given here.

Experiments:
Rhizopus microsporus = test: Antimicrobial activity against Rhizopus microsporus isolate 6164 after 24 hrs in yeast nitrogen base complete medium by broth microdilution method; assay type: functional
In short: (§1)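 Broth microdilution in YNB complete medium with colistin at 128 to 0.12 μg/ml. Freshly collected spores were inoculated at 0.5 × 10^4 to 4 × 10^4 cells/ml and incubated 24 h at 37°C. MIC was read visually as the lowest concentration with complete (100%) growth inhibition.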

Rhizopus arrhizus [1] = test: Antimicrobial activity against Rhizopus oryzae assessed as cytoplasmic vacuolar swelling and bleb formation at 32 ug/ml by transmission electron microscopy; assay type: functional, organism-based
Rhizopus arrhizus [2] = test: Antimicrobial activity against Rhizopus oryzae isolate 6725 after 24 hrs in RMPI 1640 medium by broth microdilution method; assay type: functional, organism-based
In short: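 Broth microdilution in RPMI 1640 with […], without bicarbonate. Colistin was serially diluted 64 to 0.06 μg/ml. Spores came from YAG plates grown 48–72 h at 37°C, were filtered and counted, and were inoculated at 0.5 × 10^4 to 4 × 10^4 cells/ml. Plates were incubated 24 h at 37°C. MIC was read visually as the lowest concentration giving 100% growth inhibition.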

Mucor circinelloides [3] = test: Antimicrobial activity against Mucor circinelloides isolate 5904 after 24 hrs in yeast nitrogen base complete medium by broth microdilution method; assay type: functional, organism-based; in short: as §1
Rhizopus arrhizus [4] = test: Antimicrobial activity against Rhizopus oryzae isolate 3140 after 24 hrs in RMPI 1640 medium by broth microdilution method; assay type: functional, organism-based
In short: (§2)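 Colistin was serially diluted from 64 to 0.06 μg/ml in RPMI 1640 with glucamine and without bicarbonate. Fresh spores from 48–72 h YAG plates were added at 0.5 × 10^4 to 4 × 10^4 cells/ml. Plates were incubated 24 h at 37°C. MIC was read visually as the lowest concentration giving 100% growth inhibition.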

Rhizopus = test: Antimicrobial activity against Rhizopus sp. isolate 4523 after 24 hrs in yeast nitrogen base complete medium by broth microdilution method; assay type: functional, organism-based
In short: (§3)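 Microdilution was done in yeast nitrogen base complete medium, with colistin serially diluted 128 to 0.12 μg/ml. Spores were harvested from YAG plates (48–72 h, 37°C), washed, filtered and counted, then added at 0.5 × 10^4 to 4 × 10^4 cells/ml. After 24 h at 37°C, MIC was taken visually as the lowest concentration with complete growth inhibition.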

Rhizopus arrhizus [5] = test: Antimicrobial activity against Rhizopus oryzae isolate 5496 after 24 hrs in RMPI 1640 medium by broth microdilution method; assay type: functional, organism-based; in short: as §2
Rhizopus arrhizus [6] = test: Fungicidal activity against Rhizopus oryzae 5799 after 6 hrs by DiBAC staining; assay type: functional, organism-based
In short: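 Spores were grown to mycelia in RPMI 1640 plus 0.15% Junlon, shaken 18 h at 37°C. Mycelia were pelleted and exposed 6 h at 37°C with shaking to colistin (two levels), amphotericin B 2 μg/ml, or drug-free medium. They were washed in MOPS pH 7, stained with DiBAC 2 μg/ml for 1 h in the dark at ambient temperature, and imaged by fluorescence microscopy with an FITC filter.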

Mucor circinelloides [7] = test: Antimicrobial activity against Mucor circinelloides isolate 4480 after 24 hrs in RMPI 1640 medium by broth microdilution method; assay type: functional, organism-based; in short: as §2
Mucor circinelloides [8] = test: Ratio of MFC to MIC for Mucor circinelloides isolate 4480 after 24 hrs in RMPI 1640 medium by broth microdilution method; assay type: functional, organism-based
In short: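 RPMI 1640 microdilution with colistin at 64 to 0.06 μg/ml and spores at 0.5 × 10^4 to 4 × 10^4 cells/ml, incubated 24 h at 37°C. MIC was read visually as 100% inhibition. For MFC, 20 μl from clear wells and from the last growth well were subcultured onto YAG. MFC was the lowest concentration giving fewer than three colonies at 24 h (≥99.9% killing). The line reports the MFC/MIC ratio.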

Mucor circinelloides [9] = test: Antimicrobial activity against Mucor circinelloides isolate 4030 after 24 hrs in RMPI 1640 medium by broth microdilution method; assay type: functional, organism-based; in short: as §2
Rhizopus arrhizus [10] = test: Antimicrobial activity against Rhizopus oryzae isolate 6093 after 24 hrs in yeast nitrogen base complete medium by broth microdilution method; assay type: functional, organism-based; in short: as §3
Rhizopus arrhizus [11] = test: Antimicrobial activity against Rhizopus oryzae at 16 ug/disk after 24 hrs by disk diffusion method; assay type: functional, organism-based
In short: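 Paper disks loaded with 8, 16 or 32 μg colistin were placed on agar plates inoculated with 200 μl of a 10^6 cells/ml R. oryzae spore suspension. After 24 h at 37°C, the diameter of the inhibition zone was measured.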

Rhizopus homothallicus [12] = test: Antimicrobial activity against Rhizopus homothallicus isolate 6360 after 24 hrs in yeast nitrogen base complete medium by broth microdilution method; assay type: functional; in short: as §1
Rhizopus homothallicus [13] = test: Antimicrobial activity against Rhizopus homothallicus isolate 5790 after 24 hrs in RMPI 1640 medium by broth microdilution method; assay type: functional; in short: as §2
Rhizopus arrhizus [14] = test: Antimicrobial activity against Rhizopus oryzae isolate 4549 after 24 hrs in yeast nitrogen base complete medium by broth microdilution method; assay type: functional, organism-based; in short: as §1
Mucor circinelloides [15] = test: Antimicrobial activity against Mucor circinelloides isolate 5904 after 24 hrs in RMPI 1640 medium by broth microdilution method; assay type: functional, organism-based; in short: as §2
Mucor circinelloides [16] = test: Antimicrobial activity against Mucor circinelloides isolate 4030 after 24 hrs in yeast nitrogen base complete medium by broth microdilution method; assay type: functional, organism-based; in short: as §1
Rhizopus arrhizus [17] = test: Antimicrobial activity against Rhizopus oryzae assessed as plasma membrane disruption-related ATP release at 8 ug/ml after 5 mins by Cell Titer-Glo luminescent assay; assay type: functional, organism-based
In short: (§4)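 Spores at 10^7 cells/ml in RPMI 1640 were germinated about 6 h at 37°C. Germlings were resuspended in RPMI with colistin at 8 or 32 μg/ml, or drug-free, and shaken at 37°C. Supernatants taken at 5, 30, 60 and 90 min were assayed for released ATP by CellTiter-Glo luminescence.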

Rhizopus arrhizus [18] = test: Antimicrobial activity against Rhizopus oryzae assessed as plasma membrane disruption-related ATP release at 32 ug/ml after 30 mins by Cell Titer-Glo luminescent assay; assay type: functional, organism-based; in short: as §4
[19] = test system: Cunninghamella bertholletiae; test: Antimicrobial activity against Cunninghamella bertholletiae isolate 6733 after 24 hrs in RMPI 1640 medium by broth microdilution method; assay type: functional, organism-based; in short: as §2
Rhizopus arrhizus [20] = test: Antimicrobial activity against Rhizopus oryzae isolate 4549 after 24 hrs in RMPI 1640 medium by broth microdilution method; assay type: functional, organism-based; in short: as §2
Rhizopus arrhizus [21] = test: Antimicrobial activity against Rhizopus oryzae isolate 4153 after 24 hrs in yeast nitrogen base complete medium by broth microdilution method; assay type: functional, organism-based; in short: as §1
Rhizopus arrhizus [22] = test: Antimicrobial activity against Rhizopus oryzae assessed as plasma membrane disruption-related ATP release at 32 ug/ml after 5 mins by Cell Titer-Glo luminescent assay; assay type: functional, organism-based; in short: as §4
Rhizopus arrhizus [23] = test: Antimicrobial activity against Rhizopus oryzae assessed as plasma membrane disruption-related ATP release at 8 ug/ml after 30 mins by Cell Titer-Glo luminescent assay; assay type: functional, organism-based; in short: as §4

For COLISTIN, the MFC (Rhizopus microsporus) was > 128 µg/mL, the MIC (Rhizopus microsporus) was 128 µg/mL and the Activity (Rhizopus arrhizus [1]) was “Active”. The MFC (Rhizopus arrhizus [2]) was 32 µg/mL, the MIC (Rhizopus arrhizus [2]) was 16 µg/mL and the MFC (Mucor circinelloides [3]) was > 128 µg/mL. The MIC (Mucor circinelloides [3]) was 128 µg/mL, the MFC (Rhizopus arrhizus [4]) was 32 µg/mL and the MIC (Rhizopus arrhizus [4]) was 16 µg/mL. For the same sequence, the MFC (Rhizopus) was > 128 µg/mL, the MIC (Rhizopus) was 128 µg/mL and the MFC (Rhizopus arrhizus [5]) was 32 µg/mL. For the same sequence, the MIC (Rhizopus arrhizus [5]) was 16 µg/mL, the Activity (Rhizopus arrhizus [6]) was “Dose-dependent effect” and the MFC (Mucor circinelloides [7]) was 32 µg/mL. It also gave an MIC (Mucor circinelloides [7]) of 16 µg/mL, a Ratio (Mucor circinelloides [8]) of 2 and an MFC (Mucor circinelloides [9]) of 64 µg/mL. The MIC (Mucor circinelloides [9]) was 16 µg/mL, the MFC (Rhizopus arrhizus [10]) was > 128 µg/mL and the MIC (Rhizopus arrhizus [10]) was 128 µg/mL. For the same sequence, the inhibition zone (IZ) (Rhizopus arrhizus [11]) was 19 mm, the MFC (Rhizopus homothallicus [12]) was > 128 µg/mL and the MIC (Rhizopus homothallicus [12]) was 128 µg/mL. For the same sequence, the MFC (Rhizopus homothallicus [13]) was 64 µg/mL, the MIC (Rhizopus homothallicus [13]) was 16 µg/mL and the MFC (Rhizopus arrhizus [14]) was > 128 µg/mL. It also gave an MIC (Rhizopus arrhizus [14]) of 128 µg/mL, an MFC (Mucor circinelloides [15]) of 64 µg/mL and an MIC (Mucor circinelloides [15]) of 16 µg/mL. For the same sequence, the MFC (Mucor circinelloides [16]) was > 128 µg/mL, the MIC (Mucor circinelloides [16]) was 128 µg/mL and the Activity (Rhizopus arrhizus [17]) was “Active”. The Activity (Rhizopus arrhizus [18]) was “Active”, the MFC [19] was 64 µg/mL and the MIC [19] was 32 µg/mL. The MFC (Rhizopus arrhizus [20]) was 64 µg/mL, the MIC (Rhizopus arrhizus [20]) was 32 µg/mL and the MFC (Rhizopus arrhizus [21]) was > 128 µg/mL. For the same sequence, the MIC (Rhizopus arrhizus [21]) was 128 µg/mL, the Activity (Rhizopus arrhizus [22]) was “Active” and the Activity (Rhizopus arrhizus [23]) was “Active”.
